Test results taken from publication PMC4264455 (British Journal of Cancer, 2014).
“Also recorded” adds a separate entry of the source.

What was measured:
[1] = test system: patients with advanced refractory solid tumours or non-Hodgkin's lymphoma; assay: Phase I dose escalation: safety, tolerability, DLT and adverse events; format: in vivo, human
[2] = Pharmacokinetic analysis of plasma AT7519 after first 1-h intravenous infusion; format: in vivo, human
QTc intervals = assay: ECG analysis; format: in vivo, human
How it was run: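 After dose level 1, patients with QTc ⩾460 ms at baseline, congenital long QT or QT-affecting medication were excluded. 12-lead ECGs were taken immediately before and after each infusion on days 1, 4, 8 and 11 of cycle 1, with a confirmatory ECG within 48 h of any abnormality. QT was machine-recorded with Bazett correction. At 27.0 mg m−2, 24-h ambulatory ECG started immediately after the cycle 1 infusion. An independent cardiologist reviewed all tracings.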

[3] = test system: advanced solid malignancies or non-Hodgkin's lymphoma; assay: Anti-tumour activity; format: in vivo, human
How it was run: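 Test compound given as a 1-h IV infusion on days 1, 4, 8 and 11 every 3 weeks, at 14.4–32.4 mg m−2. Radiological assessment was done after every two cycles. Response was graded by RECIST version 1.1. Treatment continued until progression, unacceptable toxicity or consent withdrawal.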

[4] = test system: markers of CDK activity in tumour biopsies; assay: Pharmacodynamic analysis of tumour biopsies; format: in vivo, human; settings: three patients at RP2D, pre-dose vs 24 h after end of infusion
How it was run: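 Tumour biopsies were taken at 27.0 mg m−2, before dosing and 24 h after the end of a 1-h IV infusion. Samples were immunostained for PCNA, phospho-NPM and Ki67. Read-out was the estimated percentage of positively stained tumour cells.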

CDK4 = settings: ref Squires et al, 2009; cited from earlier work
CDK6 = settings: ref Squires et al, 2009; cited from earlier work
human cancer cell lines = settings: in vitro studies; ref Squires et al, 2010; cited from earlier work
[5] = test system: patients with refractory solid tumors; settings: ref Mahadevan et al, 2011, cited from earlier work
[6] = 1-h intravenous infusion on days 1, 4, 8 and 11 every 3 weeks
[7] = 1-h intravenous infusion, day 1 cycle 1, 29 patients
[8] = 19 patients evaluable for efficacy
[9] = five consecutive days every 3 weeks

SMILES: O=C(NC1CCNCC1)c1n[nH]cc1NC(=O)c1c(Cl)cccc1Cl [AT7519, N-(4-piperidinyl)-4-(2,6-dichlorobenzoylamino)-1H-pyrazole-3-carboxamide]
- maximum tolerated dose [1, 6]: 32.4 mg m^−2
- recommended phase II dose (RP2D) [1, 6]: 27.0 mg m^−2
- ALP elevation: Any grade AE No. of patients (%) ([1]; all dose levels (N=32)): 20 (62.5) No. of patients (%)
- ALP elevation: Grade 3/4 AE No. of patients (%) ([1]; all dose levels (N=32)): 5 (15.6) No. of patients (%)
- AST elevation: Any grade AE No. of patients (%) ([1]; all dose levels (N=32)): 16 (50.0) No. of patients (%)
- AST elevation: Grade 3/4 AE No. of patients (%) ([1]; all dose levels (N=32)): 3 (9.4) No. of patients (%)
- Anaemia: Any grade AE No. of patients (%) ([1]; all dose levels (N=32)): 28 (87.5) No. of patients (%)
- Anaemia: Grade 3/4 AE No. of patients (%) ([1]; all dose levels (N=32)): 1 (3.1) No. of patients (%)
- Anorexia: Any grade AE No. of patients (%) ([1]; all dose levels (N=32)): 4 (12.5) No. of patients (%)
- Anorexia: Grade 3/4 AE No. of patients (%) ([1]; all dose levels (N=32)): 0 No. of patients (%)
- Creatinine elevation: Any grade AE No. of patients (%) ([1]; all dose levels (N=32)): 5 (15.6) No. of patients (%)
- Creatinine elevation: Grade 3/4 AE No. of patients (%) ([1]; all dose levels (N=32)): 1 (3.1) No. of patients (%)
- Diarrhoea: Any grade AE No. of patients (%) ([1]; all dose levels (N=32)): 5 (15.6) No. of patients (%)
- Diarrhoea: Grade 3/4 AE No. of patients (%) ([1]; all dose levels (N=32)): 0 No. of patients (%)
- Fatigue: Any grade AE No. of patients (%) ([1]; all dose levels (N=32)): 17 (53.1) No. of patients (%)
- Fatigue: Grade 3/4 AE No. of patients (%) ([1]; all dose levels (N=32)): 3 (9.4) No. of patients (%)
- Hyperglycaemia (random): Any grade AE No. of patients (%) ([1]; all dose levels (N=32)): 12 (37.5) No. of patients (%)
- Hyperglycaemia (random): Grade 3/4 AE No. of patients (%) ([1]; all dose levels (N=32)): 2 (6.3) No. of patients (%)
- Infection without neutropenia: Any grade AE No. of patients (%) ([1]; all dose levels (N=32)): 6 (18.8) No. of patients (%)
- Infection without neutropenia: Grade 3/4 AE No. of patients (%) ([1]; all dose levels (N=32)): 1 (3.1) No. of patients (%)
- Lymphopenia: Any grade AE No. of patients (%) ([1]; all dose levels (N=32)): 27 (84.4) No. of patients (%)
- Lymphopenia: Grade 3/4 AE No. of patients (%) ([1]; all dose levels (N=32)): 12 (37.5) No. of patients (%)
- Mucositis: Any grade AE No. of patients (%) ([1]; all dose levels (N=32)): 17 (53.1) No. of patients (%)
- Mucositis: Grade 3/4 AE No. of patients (%) ([1]; all dose levels (N=32)): 3 (9.4) No. of patients (%)
- Nausea: Grade 3/4 AE No. of patients (%) ([1]; all dose levels (N=32)): 0 No. of patients (%)
- Neutropenia: Any grade AE No. of patients (%) ([1]; all dose levels (N=32)): 5 (15.6) No. of patients (%)
- Neutropenia: Grade 3/4 AE No. of patients (%) ([1]; all dose levels (N=32)): 1 (3.1) No. of patients (%)
- Thrombocytopenia: Any grade AE No. of patients (%) ([1]; all dose levels (N=32)): 9 (28.1) No. of patients (%)
- Thrombocytopenia: Grade 3/4 AE No. of patients (%) ([1]; all dose levels (N=32)): 0 No. of patients (%)
- Vomiting: Any grade AE No. of patients (%) ([1]; all dose levels (N=32)): 11 (34.4) No. of patients (%)
- Vomiting: Grade 3/4 AE No. of patients (%) ([1]; all dose levels (N=32)): 0 No. of patients (%)
- patients with anaemia ([1]; any grade, all dose levels): 87.5%
- patients with fatigue ([1]; any grade, all dose levels): 53.1%
- patients with lymphopenia ([1]; any grade, all dose levels): 84.4%
- patients with mucositis ([1]; any grade, all dose levels): 53.1%
- patients with nausea ([1]; any grade, all dose levels): 31.7%
- patients with vomiting ([1]; any grade, all dose levels): 34.4%
- No. of patients with DLT ([1]; dose level 14.4 mg m^−2, 5 patients treated, days 1, 4, 8, 11 every 3 weeks): No DLTs and none
- patients experienced grade 3 fatigue and mucositis ([1]; grade 3, all dose levels): < 10%
- grade 3 or 4 elevation of alkaline phosphatase ([1]; grade 3 or 4, all dose levels): 15.6%
- grade 3 or 4 elevation of aspartate transaminase ([1]; grade 3 or 4, all dose levels): 9.4%
- patients developing grade 3 or 4 lymphopenia ([1]; grade 3 or 4, all dose levels): 37.5%
- patients with grade 3 or 4 fatigue and mucositis ([1]; grade 3 or 4, all dose levels): 9%
- plasma clearance [2, 7]: 0.28±0.26 l min^−1 m^−2
- volume of distribution [2, 7]: 289±218 l m^−2
- dose dependence of Cmax and plasma exposures ([2]; 14.4 to 32.4 mg m^−2): apparent dose proportional increase; also recorded: linear pharmacokinetics
- Cmax ([2]; human, plasma, intravenous, 27 mg): 591 ± 358 ng/mL
- half-life ([2]; human, plasma, iv): 13.1 ± 4 h
- patients with transient QTc increases (QTc intervals; among the 24 patients with baseline QTc ⩽450 ms): 10 patients
- QTc prolongation (QTc intervals; serial ECGs, 24-h ambulatory ECG in five patients at the RP2D level): no clinically significant QTc prolongations
- complete or partial response [3, 8]: no complete or partial response; also recorded: no partial response
- patients with progressive disease as best response [3, 8]: nine
- duration of durable stable disease in one patient ([3]; one patient with metastatic rectal cancer, 10 cycles): 11.1 months
- median duration of stable disease ([3]; ten patients with stable disease): 3.3 months
- changes in proliferating cell nuclear antigen, pNPM and Ki67 [4]: no consistent changes
- IC50 (CDK4): 100 nM
- IC50 (CDK6): 170 nM
- concentrations at which anti-cancer activities were observed (human cancer cell lines): above 100 ng ml^−1
- dose at which one patient death from QTc prolongation was reported [5, 9]: 34 mg m^−2 per day
- minimal effective biological dose [5, 9]: 28.8 mg m^−2 per day
- dose at which dose-limiting toxicity (DLT) was initially seen ([5]; × 5 days): 14.4 mg m^−2 per day
